# Source: PubChem
# Hits are enriched below; roughly 3.3% of the tested compounds scored in any of these assays.
# Arr AP2 block – inhibitors of beta-arrestin/AP2 binding, primary screen, biochemical, GPCR trafficking, flow cytometry; beta-arrestin 1 C-terminal peptide binding to AP2 beta2-adaptin appendage (human); FITC-arrestin peptide / GST-AP2 beads; AP2 beta2 appendage carries R879A mutation; inhibition, % at 10 µM; hit rate 0.31% among 340,000;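 active means inhibition above a set limit, near 3 SD of compounds lacking own fluorescence, cut at about 54% in these data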;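 further: plate controls were DMSO wells for no effect and 5 µM unlabelled arrestin peptide for full effect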
#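 Assay system: GST-AP2 R879A bound to glutathione beads, E. coli-expressed; Medium: PBS with 0.05% Tween 20 and 0.1% BSA; Also added: fluorescein-tagged arrestin peptide at 50 nM final; Timing: 12 min plus 1 h, RT; Measured by: flow cytometry, FL1 (488/535 nm); Evaluation: percent drop in bead-associated FITC signal.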
# sPLA2-III inh – human group III sPLA2 inhibitors, primary screen, biochemical, QFRET, BODIPY PC-A2 liposome substrate; inhibition, % at 12.2 µM; QFRET BODIPY PC-A2 liposome hydrolysis, fluorescence; AID 743126, 2013; hit rate 0.56% among 370,000;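 active means inhibition above mean plus 3 SD of compounds lying within the high and low control bounds, cut at about 19% in these data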;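 further: 0% = median of test compound wells and 100% = no enzyme DMSO wells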
# Target sequence (Q9NZ20 whole entry, looked up): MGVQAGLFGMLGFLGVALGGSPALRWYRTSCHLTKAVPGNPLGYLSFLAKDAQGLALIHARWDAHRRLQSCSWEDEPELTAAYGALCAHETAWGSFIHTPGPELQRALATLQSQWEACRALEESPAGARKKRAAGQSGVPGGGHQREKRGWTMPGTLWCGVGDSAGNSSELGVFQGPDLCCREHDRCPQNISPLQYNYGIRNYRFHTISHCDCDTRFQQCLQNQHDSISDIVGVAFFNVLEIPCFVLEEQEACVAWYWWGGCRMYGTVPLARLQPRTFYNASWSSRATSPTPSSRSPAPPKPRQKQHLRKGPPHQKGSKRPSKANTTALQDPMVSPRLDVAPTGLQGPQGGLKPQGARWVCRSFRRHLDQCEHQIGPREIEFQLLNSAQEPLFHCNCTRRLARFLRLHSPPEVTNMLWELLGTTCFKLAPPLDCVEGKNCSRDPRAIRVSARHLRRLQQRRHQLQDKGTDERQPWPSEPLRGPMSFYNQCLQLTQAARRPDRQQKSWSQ
# CendR NRP1 mod – modulators of CendR peptide binding to NRP-1, primary screen, biochemical, fluorescence polarization, uHTS. Neuropilin-1 (Homo sapiens), O14786. inhibition, % at 25 µM. FAM-RPARPAR peptide binding to NRP-1. hit rate 0.85% among 360,000. AID 602438, 2012;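 active means inhibition or corrected inhibition above about 18%, plus a signal ratio from 0.5 to 1.5, limit read from the data, passing the limit was not always enough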
# PfM18AAP inh-1 – PfM18AAP inhibitors, malaria aminopeptidase, primary screen, biochemical, QFRET, recombinant enzyme; hit rate 1.2% among 290,000; H-Glu-NHMec fluorogenic cleavage; inhibition, % at 7.35 µM; M18 aspartyl aminopeptidase (Plasmodium falciparum 3D7); AID 1822, 2009;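 active means inhibition above the campaign mean inhibition over all tested compounds plus 3 SD, cut at about 28% in these data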;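 further: 0% = plate median of test compound wells and 100% = 2 mM ZnCl2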
# Hep lipid drop – inhibitors of hepatocyte lipid droplet formation, primary screen, imaging, high-throughput imaging, BODIPY stain; AML12 mouse hepatocytes, oleate lipid droplets; inhibition, % at 6.5 µM; hit rate 0.4% among 240,000; AID 1656, 2009;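 active means lipid droplet intensity inhibited by at least 50%, with more than 500 cells counted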
#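 Material – AML12 mouse liver cells · Also added – oleate loading, 100 µM · Compound dosing – 6.5 µM single-point dosing · Times – overnight treatment with compound plus oleate · Measured by – fluorescence imaging, 20x objective, two fields per well · Read-out – percent inhibition of filter-corrected integrated lipid droplet intensity per well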
# HTR2A ag – mouse Htr2a agonists via beta-arrestin recruitment, primary screen, cell-based, luminescence. 5-hydroxytryptamine receptor 2A (Mus musculus), P35363. activation, % at 7.6 µM. CHO-K1 mHTR2A beta-arrestin complementation; percent of 30 µM serotonin response. hit rate 0.66% among 360,000;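 active means activation above a run cutoff, the mean activation of all tested compounds plus 3 SD, cut at about 14% in these data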;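 further: 0% = plate median of compound wells and 100% = 30 µM serotonin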
# PfM18AAP inh-2 – PfM18AAP inhibitors, malaria aminopeptidase, confirmation, biochemical, QFRET, recombinant enzyme, triplicate | H-Glu-NHMec fluorogenic cleavage | shares compounds with PfM18AAP inh-1 | inhibition, % at 7.35 µM | AID 2170, 2009 | hit rate 28% among 2,400;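 active means mean inhibition over replicate wells above the hit cutoff set for the earlier primary screen, cut at about 29% in these data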;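 further: 0% = median of test compound wells and 100% = 2 mM ZnCl2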
# CTSL1 confirm – cathepsin L1 inhibitors, retest, confirmation, counter-screen for PFM18AAP inhibitor project, biochemical, QFRET, triplicate | shares compounds with PfM18AAP inh-1 | purified cathepsin L1, Z-Leu-Arg-MCA fluorescence | inhibition, % at 5.96 µM | 2,400 tested, under 10 active;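 active means average inhibition across replicates above the hit cutoff set in the earlier primary screen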;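 further: 0% = median of test compound wells and 100% = Z-Phe-Ala-diazomethylketone 1 µM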
# * hit, by the source's call; x = not tested or not shown.
SMILES,Arr AP2 block,sPLA2-III inh,CendR NRP1 mod,PfM18AAP inh-1,Hep lipid drop,HTR2A ag,PfM18AAP inh-2,CTSL1 confirm
O=C(Nc1cc(S(=O)(=O)N2CCOCC2)ccc1N1CCOCC1)c1cccc(Cl)c1,x,0,-5,x,x,-2,x,x
COc1cccc(C(=O)NCC(C)(C)SCc2ccc(F)cc2)c1,-2,0,1,7,x,5,x,x
CCOC(=O)Cc1nnc(NC(=O)c2ncn[nH]2)s1,-4,-3,-1,46*,1,0,0,-4
CCN(CC)CCN(Cc1cc2cc3c(cc2[nH]c1=O)OCCO3)C(=S)NCC1CCCO1 (stereo not given),-2,12,-1,6,2,3,x,x
Oc1ccc(Cl)cc1N=Cc1sc2ccccc2c1Cl,3,4,-13,12,-34,0,x,x
COc1cccc(CNC(=O)C2CCC(CNS(=O)(=O)c3cccc4cccnc34)CC2)c1OC (stereo not given),x,-7,x,x,x,x,x,x
CC(=O)Oc1ccc(C(=O)Nc2cccc(C(=O)c3ccc(C)c(C)c3)c2)cc1,14,-26,7,x,x,2,x,x
FC(F)(F)c1cnc(Sc2ncn[nH]2)c(Cl)c1,21,-1,6,92*,-13,4,83*,-4
Nc1nc(Nc2ccc(Cl)cc2)n[nH]1,3,4,8,32*,x,3,0,-2
CCCCOCCCNC(=O)C[C@@H]1C[C@@]2(C(=O)OC)CC(C)(C)CC=C2N(Cc2cccc3ccccc23)C1=O,x,-13,2,x,x,3,x,x
COc1cc(C(=O)OCc2ccccc2C#N)ccc1OCC(=O)N1CCOCC1,-4,5,16,x,x,-5,x,x
C=CCn1c(-c2sc3nc(C)cc(C)c3c2N)n[nH]c1=S,3,14,19,43*,9,5,13,3
O=C(/C=C/c1cccs1)N1CCN(c2ccc(O)cc2)CC1,54,-1,-1,45*,-3,-5,-10,5
COc1cccc2c(SCC(=O)N/N=C/c3ccccc3)cc(C)nc12,-1,-21,4,3,0,1,x,x
CCC(c1nnnn1-c1ccc2c(c1)OCCO2)N1CCN(C)CC1 (stereo not given),x,-1,2,x,x,0,x,x
CSc1nc2nc3c(cn2n1)C(=O)CC(c1ccccc1)C3 (stereo not given),8,1,-6,34*,1,2,-53,-2
O=c1cc2c(=O)oc3cc(O)c(O)oc3c2c(O)c1O,27,2,-14,59*,1,10,31*,-4
CCCN(CC(=O)Nc1ccccc1C)C(=O)c1ccc(S(=O)(=O)N2CCCCCC2)cc1,-2,-3,12,3,15,-3,x,x
Cc1ccccc1NS(=O)(=O)c1c(C(=O)N2CCCCCC2)c(C)n(C)c1C,0,-5,12,2,-68,11,x,x
Cc1nc(NCc2ccc(S(N)(=O)=O)cc2)c2c(C)c(C)sc2n1,-4,9,4,2,2,-5,x,x
CC(C)(C)c1nnc(NC(=O)c2ccc3c(c2)OCO3)s1,19,-1,9,43*,-13,0,23,-3
COc1ccc(C)cc1NC(=O)NNC(=O)c1ccoc1C,-4,-1,-8,47*,16,-3,20,-1
COc1cc(C(c2c(C)[nH][nH]c2=O)c2c(C)[nH][nH]c2=O)cc(Br)c1OC,6,-36,4,38*,3,0,16,-3
